Data published in ChEMBL document CHEMBL4428077, “Synthesis and Biological Evaluation of N-((1-(4-(Sulfonyl)piperazin-1-yl)cycloalkyl)methyl)benzamide Inhibitors of Glycine Transporter-1” (J Med Chem, 2016).
One block for each compound: values may come before it. Activity calls are given as the source filed them. The calls are words filed in the database; no cut-off is given here.

Experiments:
[1] = Drug level in Sprague-Dawley rat CSF at 100 mg/kg, po measured 2 hrs post dose by LC-MS/MS analysis; type: ADME, organism-based, Cerebrospinal fluid; settings: read-out: Drug uptake
Method in brief: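 Drug-naive Sprague−Dawley rats (n = 4−5/group) were dosed orally once in 5% Solutol plus 20% Captisol in 25 mM PBS, pH 2, and euthanized 2 h later by CO₂. CSF was drawn from the cisterna magna. Drug was measured in CSF, brain and plasma; data as mean ± SEM.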

[2] = tested on: Rattus norvegicus; test: In vivo inhibition of glycine transporter-1 in Sprague-Dawley rat assessed as CSF glycine level at 10 mg/kg, po qd for 5 days measured 2 hrs post last dose by LC-MS/MS analysis relative to control; type: functional; parameters: scale not given: the % may be the effect or the level left
Method in brief: (§1)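 Drug-naive Sprague-Dawley rats, n = 5 per group, dosed orally once daily for 5 days with vehicle or 1.6, 4.8 or 16.1 μmol/kg. Vehicle was 5% Solutol / 20% Captisol in 25 mM PBS, pH 2. Killed 2 h or 48 h after the last dose. CSF glycine was expressed as % of vehicle control (vehicle 2 h post last dose), mean ± SEM. Two-way ANOVA with Tukey test.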

[3] = tested on: Rattus norvegicus; test: In vivo inhibition of glycine transporter-1 in Sprague-Dawley rat assessed as CSF glycine level at 3 mg/kg, po qd for 5 days measured 2 hrs post last dose by LC-MS/MS analysis relative to control; type: functional; parameters: scale not given: the % may be the effect or the level left; method in brief: as §1
[4] = tested on: Rattus norvegicus; test: In vivo inhibition of glycine transporter-1 in Sprague-Dawley rat assessed as increase in CSF glycine level at 1 to 10 mg/kg, po qd for 5 days; type: functional, organism-based; method in brief: as §1
[5] = tested on: Rattus norvegicus; test: In vivo inhibition of glycine transporter-1 in Sprague-Dawley rat assessed as increase in CSF glycine level at 1 to 10 mg/kg, po qd for 5 days measured 48 hrs post last dose by LC-MS/MS analysis; type: functional, organism-based; method in brief: as §1
[6] = tested on: Rattus norvegicus; test: In vivo inhibition of glycine transporter-1 in po dosed Sprague-Dawley rat assessed as increase in CSF glycine level measured 2 hrs post dose by LC-MS/MS analysis; type: functional
Method in brief: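 Drug-naive adult male Sprague-Dawley rats, n = 4-5 per group, given a single oral dose of 0.4, 1.5, 4.7 or 15.7 μmol/kg. Vehicle was 5% Solutol + 10% Captisol in 25 mM PBS, pH 2. At 2 h, rats were killed by CO₂. CSF (50-100 μL) was taken from the cisterna magna, and brain and plasma were also collected. Glycine was measured by LC-MS/MS against a deuterated-glycine internal standard. Results given as % vehicle control (vehicle 30 min post-dose), mean ± SEM. Two-way ANOVA with Tukey test.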

[7] = Drug level in Sprague-Dawley rat CSF at 3 mg/kg, po qd for 5 days measured 2 hrs post last dose by LC-MS/MS analysis; type: ADME, organism-based, Cerebrospinal fluid; settings: read-out: Drug uptake
Method in brief: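 Drug-naive Sprague−Dawley rats (n = 5/group) were dosed orally once daily for 5 days in 5% Solutol plus 20% Captisol in 25 mM PBS, pH 2, and sacrificed 2 h after the last dose. Drug was measured in CSF, brain and plasma; mean ± SEM.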

[8] = Drug level in cynomolgus monkey plasma at 10 mg/kg, po measured at 12 hrs post dose by LC-MS/MS analysis; type: ADME, organism-based, Macaca fascicularis
Method in brief: (§2)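 Cynomolgus monkeys (n = 3/group) fitted with subcutaneous CSF ports were dosed orally at 0.4−15.7 μmol/kg in 5% Solutol plus 20% Captisol in 25 mM PBS, pH 2. CSF (about 0.30 mL) and blood were sampled predose and at 0.5, 1, 2, 3, 4, 8, 12 and 24 h. Quantitation limit 1.0 ng/mL; mean ± SD.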

[9] = Drug level in cynomolgus monkey plasma at 3 mg/kg, po measured at 3 hrs post dose by LC-MS/MS analysis; type: ADME, organism-based, Macaca fascicularis
[10] = AUClast in Sprague-Dawley rat plasma at 10 mg/kg, po or 2 mg/kg, iv administered as single dose measured up to 24 hrs post dose by LC-MS/MS analysis; type: ADME, organism-based
Method in brief: (§3)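 Single-dose PK in drug-naive adult male Sprague−Dawley rats, n = 3 per group: 3.1 μmol/kg IV in 5% DMSO/10% Solutol in saline (5 mL/kg), or 15.7 μmol/kg PO in 5% Solutol/10% Captisol in 25 mM PBS, pH adjusted to 2 with HCl. Plasma parameters reported as mean ± SD.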

[11] = Drug level in po dosed Sprague-Dawley rat CSF measured 2 hrs post dose by LC-MS/MS analysis; type: ADME, organism-based, Cerebrospinal fluid; settings: in vivo
[12] = Ratio of drug level in Sprague-Dawley rat brain to plasma at 3 to 10 mg/kg, po measured 2 hrs post dose by LC-MS/MS analysis; type: ADME, organism-based; settings: read-out: BPR
Method in brief: (§4)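 Drug-naive male Sprague–Dawley rats (n = 4–5/group) were dosed orally in 5% Solutol/10% Captisol in 25 mM PBS, pH 2, and euthanized by CO2 2 h post-dose. CSF (50–100 μL) was taken from the cisterna magna, and brain and plasma were collected; drug was measured in each matrix. Quantitation limit 1.0 ng/mL.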

[13] = Drug level in po dosed cynomolgus monkey plasma measured up to 24 hrs post dose by LC-MS/MS analysis; type: ADME, organism-based, Macaca fascicularis; settings: in vivo
[14] = Ratio of drug level in CSF to unbound plasma concentration in Sprague-Dawley rat at 3 to 10 mg/kg, po measured 2 hrs post dose by LC-MS/MS analysis; type: ADME, organism-based; settings: in vivo; method in brief: as §4
[15] = Drug level in po dosed Sprague-Dawley rat brain measured 2 hrs post dose by LC-MS/MS analysis; type: ADME, organism-based; settings: in vivo
[16] = Drug level in cynomolgus monkey CSF at 0.3 to 3 mg/kg, po measured up to 24 hrs post dose by LC-MS/MS analysis; type: ADME, organism-based, Macaca fascicularis, Cerebrospinal fluid; settings: in vivo, BLD = below limit of detection; method in brief: as §2
[17] = Drug level in cynomolgus monkey CSF at 10 mg/kg, po measured at 1 hr post dose by LC-MS/MS analysis; type: ADME, organism-based, Macaca fascicularis, Cerebrospinal fluid; settings: read-out: Drug uptake; method in brief: as §2
[18] = Drug level in cynomolgus monkey CSF at 10 mg/kg, po measured at 8 hrs post dose by LC-MS/MS analysis; type: ADME, organism-based, Macaca fascicularis, Cerebrospinal fluid; settings: read-out: Drug uptake; method in brief: as §2
[19] = Protein binding in human plasma; type: ADME, cell-free; settings: read-out: PPB (converted)
[20] = Drug level in cynomolgus monkey CSF at 10 mg/kg, po measured at 0.5 hr post dose by LC-MS/MS analysis; type: ADME, organism-based, Macaca fascicularis, Cerebrospinal fluid; settings: read-out: Drug uptake; method in brief: as §2
[21] = Apparent terminal half life in Sprague-Dawley rat plasma at 10 mg/kg, po or 2 mg/kg, iv administered as single dose by LC-MS/MS analysis; type: ADME, organism-based; settings: read-out: betat1/2(app) (converted); method in brief: as §3
[22] = Drug level in cynomolgus monkey plasma at 3 mg/kg, po measured at 12 hrs post dose by LC-MS/MS analysis; type: ADME, organism-based, Macaca fascicularis
[23] = Drug level in cynomolgus monkey plasma at 3 mg/kg, po measured at 1 hr post dose by LC-MS/MS analysis; type: ADME, organism-based, Macaca fascicularis
[24] = Drug level in cynomolgus monkey CSF at 10 mg/kg, po measured at 4 hrs post dose by LC-MS/MS analysis; type: ADME, organism-based, Macaca fascicularis, Cerebrospinal fluid; settings: read-out: Drug uptake; method in brief: as §2
[25] = target: Cytochrome P450 3A4 (Homo sapiens, UniProt P08684); test: Inhibition of CYP3A4 (unknown origin); type: ADME
Sequence of Cytochrome P450 3A4 (P08684 whole entry): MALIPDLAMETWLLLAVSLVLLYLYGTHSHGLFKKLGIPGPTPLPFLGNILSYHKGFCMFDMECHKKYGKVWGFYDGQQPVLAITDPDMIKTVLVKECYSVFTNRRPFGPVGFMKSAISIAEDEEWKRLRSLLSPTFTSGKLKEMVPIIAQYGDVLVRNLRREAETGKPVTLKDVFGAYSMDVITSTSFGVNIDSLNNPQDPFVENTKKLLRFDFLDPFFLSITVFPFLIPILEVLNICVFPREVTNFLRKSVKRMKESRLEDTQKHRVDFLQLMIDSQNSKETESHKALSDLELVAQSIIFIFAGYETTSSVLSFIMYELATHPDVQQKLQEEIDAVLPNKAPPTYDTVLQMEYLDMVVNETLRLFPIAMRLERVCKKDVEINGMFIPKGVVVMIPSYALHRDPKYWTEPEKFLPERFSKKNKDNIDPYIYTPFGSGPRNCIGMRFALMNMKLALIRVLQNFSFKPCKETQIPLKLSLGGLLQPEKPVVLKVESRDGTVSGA

concentration at 2 h [1]: 7.6 nM
concentration at 2 h [7]: 1.1 nM
Structure (SMILES): Cl.Cn1cc(S(=O)(=O)N2CCN(C3(CNC(=O)c4ccc(C(F)(F)F)cc4Cl)CCC(F)(F)CC3)CC2)nn1
Activity [2]: 315%
Activity [3]: 266.3%
inhibition [4]: Active
inhibition [5]: inactive
ED200 [6]: 1.6 to 4.8 µmol/kg

concentration at 12 h [8]: 135 ng/mL
concentration at 3 h [9]: 5.7 ng/mL
AUC(0-t) at 24 h [10]: 1960 ng·h/mL
Drug uptake [11]: Dose-dependent effect
Kp at 2 h [12]: 0.1 to 0.2
Drug uptake [13]: Dose-dependent effect
Ratio [14]: > 0.1
Drug uptake [15]: Dose-dependent effect
Drug uptake [16]: Bld
concentration at 1 h [17]: 5.9 ng/mL
concentration at 8 h [18]: 7.6 ng/mL
fraction unbound [19]: 0.12
concentration at 0.5 h [20]: 1.8 ng/mL
half-life [21]: 4.33 h
concentration at 12 h [22]: < 1 ng/mL
concentration at 1 h [23]: 3.6 ng/mL
concentration at 4 h [24]: 8.4 ng/mL
IC50 [25]: > 7.2 µM
Structure (SMILES): CC(NC(=O)c1ccc(C(F)(F)F)cc1Cl)C1(N2CCN(S(=O)(=O)c3cn(C)nn3)CC2)CCC(F)(F)CC1.Cl (single isomer, unassigned; (+))
